We go through three compounds from ChEMBL document CHEMBL2375226, “Bivalent angiotensin II suppresses oxidative stress-induced hyper-responsiveness of angiotensin II receptor type I” (Eur J Med Chem, 2013).

Assay [1] deals with HEK293. The assay is described as follows: Stimulation of EGFP-tagged rat AT1 receptor expressed in HEK cells assessed as increase in degree of aggregation at 5 nM under non-oxidative condition by image correlation spectroscopic analysis. It is filed as cell-based. Summed up:
(§1)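 HEK cells expressing EGFP-tagged AT₁R were plated at 1.5 × 10⁵ cells per glass-bottom dish. Where stated, cells were pre-treated with H₂O₂ for 3 h. Cell surfaces were imaged before and after 5 nM monovalent Ang II (or a 5 nM total 1:1 mixture) or 2.5 nM bivalent peptide. Imaging used a 488 nm laser and a 60× oil objective. Image correlation spectroscopy gave mean fluorescence intensity, cluster density and degree of aggregation versus unstimulated baseline.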

In assay [2] the test system is HEK293. The experiment in a line: Stimulation of EGFP-tagged rat AT1 receptor expressed in HEK cells assessed as increase in degree of aggregation at 5 nM under H2O2-induced oxidative stress condition by image correlation spectroscopic analysis. The format is cell-based. Summed up: as §1
Assay [3] concerns HEK293. The assay is described as follows: Stimulation of EGFP-tagged rat AT1 receptor expressed in HEK cells assessed as increase in cluster density value at 5 nM under H2O2-induced oxidative stress condition by image correlation spectroscopic analysis. It is filed as cell-based. An outline of the steps: as §1
Assay [4] deals with HEK293. The experiment in a line: Stimulation of EGFP-tagged rat AT1 receptor expressed in HEK cells assessed as increase in cluster density value at 5 nM under non-oxidative condition by image correlation spectroscopic analysis relative to control. The format is cell-based. An outline of the steps: as §1
For assay [5], the system named is HEK293. The experiment in a line: Stimulation of EGFP-tagged rat AT1 receptor expressed in HEK cells assessed as increase in mean fluorescence intensity at 5 nM under non-oxidative condition by image correlation spectroscopic analysis relative to control. It is filed as cell-based. An outline of the steps:
as §1

The test system of assay [6] is HEK293. The experiment in a line: Stimulation of EGFP-tagged rat AT1 receptor expressed in HEK cells assessed as increase in mean fluorescence intensity at 5 nM under H2O2-induced oxidative stress condition by image correlation spectroscopic analysis relative to control. It is filed as cell-based. Summed up:
as §1

Assay [7] relates to HEK293. The experiment in a line: Stimulation of EGFP-tagged rat AT1 receptor expressed in HEK cells assessed as increase in intracellular calcium level at 5 nM after 3 mins under H2O2-induced oxidative stress condition by fluorimetric assay. The format is cell-based. An outline of the steps: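 Before the Indo1-AM [Ca²⁺]i assay, AT₁R-HEK cells were exposed to H₂O₂ for 3 h to impose oxidative stress. They were then stimulated with 5 nM peptide, based on Ang II equivalents. Ratiometric emission at 405/490 nm (ex 338 nm) was monitored for 3 min after ligand addition. Ca²⁺ was derived by Kd-based calibration against EGTA and ionomycin ratios.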
On the technique in general: A change in cytosolic calcium serves as a functional read-out for many receptors and channels.

The subject of assay [8] is HEK293. The assay is described as follows: Stimulation of EGFP-tagged rat AT1 receptor expressed in HEK cells assessed as increase in intracellular calcium level at 10 nM after 3 mins by fluorimetric assay.
The test system of assay [9] is HEK293. The experiment in a line: Stimulation of EGFP-tagged rat AT1 receptor expressed in HEK cells assessed as increase in degree of aggregation at 2.5 nM under non-oxidative condition by image correlation spectroscopic analysis. It is filed as cell-based. An outline of the steps: as §1
In assay [10] the test system is HEK293. The assay is described as follows: Stimulation of EGFP-tagged rat AT1 receptor expressed in HEK cells assessed as increase in degree of aggregation at 2.5 nM under H2O2-induced oxidative stress condition by image correlation spectroscopic analysis. It is filed as cell-based. Summed up:
as §1

The subject of assay [11] is HEK293. The experiment in a line: Stimulation of EGFP-tagged rat AT1 receptor expressed in HEK cells assessed as decrease in cluster density value at 2.5 nM under H2O2-induced oxidative stress condition by image correlation spectroscopic analysis. The format is cell-based. An outline of the steps:
as §1

In assay [12] the test system is HEK293. The experiment in a line: Stimulation of EGFP-tagged rat AT1 receptor expressed in HEK cells assessed as change in cluster density value at 2.5 nM under non-oxidative condition by image correlation spectroscopic analysis relative to control. The format is cell-based. An outline of the steps:
as §1

Assay [13] has as its system HEK293. The assay is described as follows: Stimulation of EGFP-tagged rat AT1 receptor expressed in HEK cells assessed as increase in intracellular calcium level at 5 nM after 3 mins under H2O2-induced oxidative stress condition by fluorimetric assay.

Structures are written as SMILES. Calls of active or inactive are those of the source. No cut-off for these calls is given here.

Consider `CC[C@H](C)[C@H](NC(=O)[C@H](Cc1ccc(O)cc1)NC(=O)[C@@H](NC(=O)[C@H](CCCNC(=N)N)NC(=O)[C@@H](N)CC(=O)O)C(C)C)C(=O)N[C@@H](Cc1cnc[nH]1)C(=O)N1CCC[C@H]1C(=O)N[C@@H](Cc1ccccc1)C(=O)O`, for which the result with HEK293 [1] was inactive. Also, the outcome with HEK293 [2], in the assay on HEK293 [3], with HEK293 [4], in the assay on HEK293 [5], in the assay on HEK293 [6] and in the assay with HEK293 [7] was Active.

With `CC[C@H](C)[C@H](NC(=O)[C@H](Cc1ccc(O)cc1)NC(=O)[C@@H](NC(=O)[C@H](CCCNC(=N)N)NC(=O)[C@H](CC(=O)O)NC(=O)CCCCCNc1c(OC)c(=O)c1=O)C(C)C)C(=O)N[C@@H](Cc1cnc[nH]1)C(=O)N1CCC[C@H]1C(=O)N[C@@H](Cc1ccccc1)C(=O)O`, the outcome in the assay on HEK293 [8] was Active.

Regarding `CC[C@H](C)[C@H](NC(=O)[C@H](Cc1ccc(O)cc1)NC(=O)[C@@H](NC(=O)[C@H](CCCNC(=N)N)NC(=O)[C@H](CC(=O)O)NC(=O)CCCCCNc1c(N[C@@H](CC(=O)O)C(=O)N[C@@H](CCCNC(=N)N)C(=O)N[C@H](C(=O)N[C@@H](Cc2ccc(O)cc2)C(=O)N[C@H](C(=O)N[C@@H](Cc2cnc[nH]2)C(=O)N2CCC[C@H]2C(=O)N[C@@H](Cc2ccccc2)C(=O)O)[C@@H](C)CC)C(C)C)c(=O)c1=O)C(C)C)C(=O)N[C@@H](Cc1cnc[nH]1)C(=O)N1CCC[C@H]1C(=O)N[C@@H](Cc1ccccc1)C(=O)O`, the result with HEK293 [9], in the assay on HEK293 [10] and with HEK293 [13] was Active. Further, the outcome in the assay with HEK293 [11] and in the assay with HEK293 [12] was inactive.
